# Data reported in ChEMBL document CHEMBL3124806, “Imidazopyridine-fused [1,3]-diazepinones: synthesis and antiproliferative activity” (Eur J Med Chem, 2014).
# Calls of active or inactive are those of the source. The rule behind the calls is not given here.
# What was measured:
# [1] = system: MDA-MB-435; test: Induction of apoptosis in human MDA-MB-435 cells assessed as stretched stress action fibres at 5 uM after 20 hrs by Hoechst 33342 staining-based […] microscopy; type: functional, cell-based
# Outline: (§1)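 MDA-MB-435 cells were grown for 24 h, then treated with or without 5 μM compound for 20 h. Cells were fixed for 20 min and permeabilised with 0.2% Triton X-100 for 4 min at room temperature. Actin was stained with a mouse anti-actin antibody and an Alexa Fluor 568 anti-mouse antibody, each for 1 h at RT. Nuclei were counterstained with Hoechst 33342, and cells were imaged by confocal microscopy.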
# [2] = system: MDA-MB-435; test: Cytotoxicity against human MDA-MB-435 cells assessed as reduction in cell growth at 1 to 10 uM after 48 hrs by MTT assay relative to untreated control; type: functional; design: scale not given: the % may be the effect or the level left
# Outline: (§2)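 Melanoma lines grown at 37 °C in humidified 5% CO2: MDA-MB-435 in DMEM/Ham's F12 1:1 with 10% FCS and antibiotics, SK-MEL-2 in RPMI-1640 with 10% FCS. Cells plated 24 h, then exposed 48 h to 100–0.01 µM (dilutions from fresh 100 µM stock in medium). MTT 0.5 mg/mL added for 4 h, crystals dissolved in EtOH/DMSO 1:1, absorbance read at 540 nm. Mean ± SD of three independent experiments.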
# [3] = system: SK-MEL-2; test: Cytotoxicity against human SK-MEL-2 cells assessed as reduction in cell growth at 1 to 10 uM after 48 hrs by MTT assay relative to untreated control; type: functional; design: scale not given: the % may be the effect or the level left; outline: as §2
# [4] = system: MDA-MB-435; test: Induction of apoptosis in human MDA-MB-435 cells assessed as alterations in stress action fibre aggregation at 5 uM after 20 hrs by Hoechst 33342 staining-based […] microscopy; type: functional, cell-based; outline: as §1
# [5] = molecular target: Mitogen-activated protein kinase kinase kinase kinase 4 (Homo sapiens) (UniProt O95819); test: Inhibition of human HGK at 10 uM
# Mitogen-activated protein kinase kinase kinase kinase 4 (Homo sapiens), sequence (O95819 2-1239 limits assumed): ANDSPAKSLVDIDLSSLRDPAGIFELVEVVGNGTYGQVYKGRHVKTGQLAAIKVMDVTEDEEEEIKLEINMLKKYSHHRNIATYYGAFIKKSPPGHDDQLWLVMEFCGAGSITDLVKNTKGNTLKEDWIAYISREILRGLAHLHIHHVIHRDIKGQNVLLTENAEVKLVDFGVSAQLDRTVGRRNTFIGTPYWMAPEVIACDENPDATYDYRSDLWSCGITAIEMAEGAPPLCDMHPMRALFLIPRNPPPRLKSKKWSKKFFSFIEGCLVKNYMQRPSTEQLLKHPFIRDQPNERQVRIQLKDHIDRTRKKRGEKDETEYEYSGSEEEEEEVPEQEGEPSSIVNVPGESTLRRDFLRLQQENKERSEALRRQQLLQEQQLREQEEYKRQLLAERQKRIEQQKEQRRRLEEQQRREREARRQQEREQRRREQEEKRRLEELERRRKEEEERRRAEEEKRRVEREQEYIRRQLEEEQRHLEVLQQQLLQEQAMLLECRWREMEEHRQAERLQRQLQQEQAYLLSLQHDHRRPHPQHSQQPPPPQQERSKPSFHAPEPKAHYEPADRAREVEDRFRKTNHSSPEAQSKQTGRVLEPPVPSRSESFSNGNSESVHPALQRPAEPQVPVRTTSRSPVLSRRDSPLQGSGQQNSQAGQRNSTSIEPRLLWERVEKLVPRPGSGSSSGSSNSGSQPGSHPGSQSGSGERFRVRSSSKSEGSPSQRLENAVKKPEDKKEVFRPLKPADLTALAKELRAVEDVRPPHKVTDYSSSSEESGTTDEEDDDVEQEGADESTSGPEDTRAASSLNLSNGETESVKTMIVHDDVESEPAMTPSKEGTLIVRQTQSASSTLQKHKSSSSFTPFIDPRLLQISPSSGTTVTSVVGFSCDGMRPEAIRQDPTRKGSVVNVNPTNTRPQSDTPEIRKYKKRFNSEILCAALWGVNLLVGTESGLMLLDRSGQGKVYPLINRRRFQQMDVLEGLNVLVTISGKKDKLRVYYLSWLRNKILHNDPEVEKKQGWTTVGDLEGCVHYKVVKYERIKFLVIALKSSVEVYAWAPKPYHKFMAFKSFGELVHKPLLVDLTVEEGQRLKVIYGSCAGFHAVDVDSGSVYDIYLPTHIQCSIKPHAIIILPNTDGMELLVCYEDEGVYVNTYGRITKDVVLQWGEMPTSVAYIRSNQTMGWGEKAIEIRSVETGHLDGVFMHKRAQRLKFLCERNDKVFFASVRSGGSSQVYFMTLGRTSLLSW
# Outline: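 Kinase selectivity panel of 19 protein tyrosine kinases and 30 serine/threonine kinases, run by a contract lab (CEREP). Each compound was tested at a single dose of 10 μM in duplicate.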
# [6] = system: CAKI-1; test: Cytotoxicity against human Caki1 cells after 48 hrs by SRB assay; type: functional; conditions: CAKI-1, 48 h
# Outline: (§3)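 NCI-60 five-dose testing, 100 to 0.01 µM, under a 48 h continuous-exposure protocol. Growth estimated by SRB protein assay, read spectrophotometrically against untreated controls; IC50 derived from the dose-response.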
# [7] = system: NCI-H460; test: Cytotoxicity against human NCI-H460 cells after 48 hrs by SRB assay; type: functional; conditions: NCI-H460, 48 h
# Outline: (§4)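 NCI-60 five-dose screen: cells exposed continuously for 48 h across 100 to 0.01 µM. Growth or viability estimated by sulforhodamine B protein staining, read spectrophotometrically against untreated controls; IC50 taken from the dose-response.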
# [8] = system: HCT-15; test: Cytotoxicity against human HCT15 cells after 48 hrs by SRB assay; type: functional; conditions: HCT-15, 48 h; outline: as §3
# [9] = system: LOX IMVI; test: Cytotoxicity against human LOXIMVI cells after 48 hrs by SRB assay; type: functional; outline: as §3
# [10] = system: TK-10; test: Cytotoxicity against human TK10 cells after 48 hrs by SRB assay; type: functional; conditions: TK-10, 48 h
# Outline: (§5)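 NCI-60 five-dose mode on the full human tumour line panel. Concentrations ran from 100 to 0.01 µM with 48 h continuous exposure. Growth was estimated by SRB protein staining against untreated controls, and IC50 values were derived from the dose–response.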
# [11] = Cytotoxicity against human UO31 cells after 48 hrs by SRB assay; type: functional; conditions: UO-31, 48 h; outline: as §5
# [12] = system: MDA-MB-435; test: Cytotoxicity against human MDA-MB-435 cells after 48 hrs by MTT assay; type: functional, cell-based; conditions: MDA-MB-435, 48 h; outline: as §2
# [13] = Cytotoxicity against human OVCAR5 cells after 48 hrs by SRB assay; type: functional; conditions: OVCAR-5, 48 h; outline: as §4
# [14] = system: MDA-MB-435; test: Cell cycle arrest in human MDA-MB-435 cells assessed as accumulation at S phase at 5 uM after 48 hrs by propidium iodide staining-based FACS analysis (reference value: 22.8%); type: functional
# [15] = system: NCI-H226; test: Cytotoxicity against human NCI-H226 cells after 48 hrs by SRB assay; type: functional; conditions: NCI-H226, 48 h; outline: as §4
# [16] = system: K562; test: Cytotoxicity against human K562 cells after 48 hrs by SRB assay; type: functional; conditions: K562, 48 h; outline: as §3
# [17] = system: NCI-H23; test: Cytotoxicity against human NCI-H23 cells after 48 hrs by SRB assay; type: functional; conditions: NCI-H23, 48 h; outline: as §4
# [18] = system: A549; test: Cytotoxicity against human A549 cells after 48 hrs by SRB assay; type: functional; conditions: A549, 48 h; outline: as §3
# [19] = system: NCI-H322M; test: Cytotoxicity against human NCI-H322M cells after 48 hrs by SRB assay; type: functional; outline: as §4
# [20] = system: MDA-MB-435; test: Cytotoxicity against human MDA-MB-435 cells at 5 uM after 24 hrs by MTT assay; type: functional
# Outline: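 MDA-MB-435 cells in DMEM/Ham's F12 (1:1) with 10% FCS, 37 °C, 5% CO2. Time course at a fixed 5 µM, incubated 8, 16, 24 or 48 h. Viability then read by MTT reduction (0.5 mg/mL, 4 h), formazan dissolved in EtOH/DMSO, absorbance at 540 nm, as percent living cells.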
# [21] = system: SNB-19; test: Cytotoxicity against human SNB19 cells after 48 hrs by SRB assay; type: functional; conditions: SNB-19, 48 h; outline: as §5
# [22] = system: HOP-92; test: Cytotoxicity against human HOP92 cells after 48 hrs by SRB assay; type: functional; conditions: HOP-92, 48 h; outline: as §3
# [23] = Cytotoxicity against human CAL-1 cells assessed as cell growth at 10 uM after 48 hrs by MTT assay relative to untreated control; type: functional; conditions: CAL1, 48 h, read-out: Activity
# Outline: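 CAL1 melanoma cells grown in DMEM with 2 mM L-glutamine and 10% FCS at 37 °C, 5% CO2. Seeded at 10^4 cells/well, grown 24 h, then treated 48 h across 100–0.01 μM (compounds dissolved in medium). Read-out: 0.5 mg mL⁻¹ MTT for 4 h, crystals dissolved in EtOH/DMSO 1:1, absorbance at 540 nm.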
# [24] = system: MDA-MB-435; test: Cytotoxicity against human MDA-MB-435 cells after 48 hrs by SRB assay; type: functional, cell-based; conditions: MDA-MB-435, 48 h; outline: as §4
# [25] = read-out: LC50 (the source's name)
smiles,measurement,setting,value
C[C@@H]1NC(c2ccccc2)=Nc2nc3ccccn3c2C1=O,Activity,[1],inactive
same,Activity,[2],20%
same,Activity,[3],20%
C[C@@H]1NC(c2ccc(Br)cc2)=Nc2nc3ccccn3c2C1=O,Activity,[4],Active
same,inhibition,[5],50%
same,GI50,[6],3.09 µM
same,TGI,[6],> 100 µM
same,CC50,[6]; [25],> 100 µM
same,GI50,[7],3.06 µM
same,TGI,[7],> 100 µM
same,CC50,[7]; [25],> 100 µM
same,GI50,[8],3.64 µM
same,TGI,[8],> 100 µM
same,CC50,[8]; [25],> 100 µM
same,GI50,[9],6.34 µM
same,TGI,[9],> 100 µM
same,CC50,[9]; [25],> 100 µM
same,GI50,[10],21 µM
same,TGI,[10],> 100 µM
same,CC50,[10]; [25],> 100 µM
same,GI50,[11],8.11 µM
same,TGI,[11],> 100 µM
same,CC50,[11]; [25],> 100 µM
same,IC50,[12],1.7 µM
same,GI50,[13],23.5 µM
same,TGI,[13],> 100 µM
same,CC50,[13]; [25],> 100 µM
same,Activity,[14],30.8%
same,GI50,[15],14.7 µM
same,TGI,[15],> 100 µM
same,CC50,[15]; [25],> 100 µM
same,GI50,[16],4.13 µM
same,TGI,[16],> 100 µM
same,CC50,[16]; [25],> 100 µM
same,GI50,[17],25.4 µM
same,TGI,[17],> 100 µM
same,CC50,[17]; [25],> 100 µM
same,GI50,[18],6.7 µM
same,TGI,[18],> 100 µM
same,CC50,[18]; [25],> 100 µM
same,GI50,[19],23.6 µM
same,TGI,[19],> 100 µM
same,CC50,[19]; [25],> 100 µM
same,Activity,[20],10%
same,GI50,[21],7.45 µM
same,TGI,[21],> 100 µM
same,CC50,[21]; [25],> 100 µM
same,GI50,[22],1.16 µM
same,TGI,[22],22.9 µM
same,CC50,[22]; [25],> 100 µM
same,growth at 10 µM,[23],12%
same,GI50,[24],1.33 µM
same,IC50,[24],1.3 µM
same,LC50,[24],> 100 µM
same,TGI,[24],7.1 µM
